# Measured values from ChEMBL document CHEMBL3232994, “Searching for new derivatives of neocryptolepine: synthesis, antiproliferative, antimicrobial and antifungal activities” (Eur J Med Chem, 2014).
# pIC50: −log10 of the molar value. Calls of active or inactive are those of the source. No cut-off for these calls is given here.
# Assays:
# [1] = test system: Candida albicans; assay: Antifungal activity against Candida albicans ATCC 10231 assessed as growth inhibition after 18 hrs by two-fold serial dilution method; format: functional; settings: ATCC 10231, 18 h
# In short: (§1)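 MIC by twofold serial dilution on RPMI agar per CLSI. Final inoculum 10⁴ CFU/mL. Plates read after 18 h at 35 °C.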
# [2] = test system: Candida parapsilosis; assay: Antifungal activity against Candida parapsilosis ATCC 22019 assessed as growth inhibition after 18 hrs by two-fold serial dilution method; format: functional; settings: Lodderomyces parapsilosis, ATCC 22019, 18 h
# [3] = test system: Candida albicans; assay: Antifungal activity against Candida albicans ATCC 90028 assessed as growth inhibition after 18 hrs by two-fold serial dilution method; format: functional; settings: ATCC 90028, 18 h; in short: as §1
# [4] = test system: Bacillus cereus; assay: Antibacterial activity against Bacillus cereus ATCC 11778 assessed as growth inhibition after 18 hrs by two-fold serial dilution method; format: functional; settings: ATCC 11778, 18 h
# In short: (§2)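 Twofold serial agar dilution on Mueller–Hinton II agar per CLSI. Final inoculum 10⁴ CFU/mL, except Enterococcus hirae ATCC 10541 at 10⁵ CFU/mL. MIC read after 18 h at 35 °C.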
# [5] = test system: Enterococcus hirae; assay: Antibacterial activity against Enterococcus hirae ATCC 10541 assessed as growth inhibition after 18 hrs by two-fold serial dilution method; format: functional; settings: ATCC 10541, 18 h; in short: as §2
# [6] = test system: Micrococcus luteus; assay: Antibacterial activity against Micrococcus luteus ATCC 10240 assessed as growth inhibition after 18 hrs by two-fold serial dilution method; format: functional; settings: ATCC 10240, 18 h; in short: as §2
# [7] = test system: Staphylococcus aureus; assay: Antibacterial activity against Staphylococcus aureus NCTC 4163 assessed as growth inhibition after 18 hrs by two-fold serial dilution method; format: functional; settings: NCTC 4163, 18 h; in short: as §2
# [8] = test system: Staphylococcus aureus; assay: Antibacterial activity against Staphylococcus aureus ATCC 25923 assessed as growth inhibition after 18 hrs by two-fold serial dilution method; format: functional; settings: ATCC 25923, 18 h; in short: as §2
# [9] = test system: Staphylococcus aureus; assay: Antibacterial activity against Staphylococcus aureus ATCC 6538 assessed as growth inhibition after 18 hrs by two-fold serial dilution method; format: functional; settings: ATCC 6538, 18 h; in short: as §2
# [10] = test system: Staphylococcus aureus; assay: Antibacterial activity against Staphylococcus aureus ATCC 29213 assessed as growth inhibition after 18 hrs by two-fold serial dilution method; format: functional; settings: ATCC 29213, 18 h; in short: as §2
# [11] = test system: Staphylococcus epidermidis; assay: Antibacterial activity against Staphylococcus epidermidis ATCC 12228 assessed as growth inhibition after 18 hrs by two-fold serial dilution method; format: functional; settings: ATCC 12228, 18 h; in short: as §2
# [12] = test system: Bacillus spizizenii; assay: Antibacterial activity against Bacillus subtilis ATCC 6633 assessed as growth inhibition after 18 hrs by two-fold serial dilution method; format: functional; settings: ATCC 6633, 18 h; in short: as §2
# [13] = test system: Micrococcus luteus; assay: Antibacterial activity against Micrococcus luteus ATCC 9341 assessed as growth inhibition after 18 hrs by two-fold serial dilution method; settings: ATCC 9341, 18 h
# [14] = test system: Candida albicans; assay: Antifungal activity against Candida albicans SN250 assessed as growth inhibition after 18 hrs by two-fold serial dilution method; format: functional; settings: SN250, 18 h
# [15] = test system: BALB/3T3; assay: Cytotoxicity against mouse BALB/3T3 cells assessed as growth inhibition after 72 hrs by SRB assay; format: cell-based; settings: BALB/3T3, 72 h
# In short: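 Mouse fibroblasts were kept in Dulbecco medium with 10% FBS, L-glutamine and pyruvate, and seeded at 10⁴/well 24 h before dosing. Agents were given at four tenfold final levels for 72 h. Cells were TCA-fixed (50%, 4 °C, 1 h) and stained with 0.4% SRB in 1% acetic acid. Triplicate wells, 3–5 repeats. IC50 versus untreated cells.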
# [16] = test system: A549; assay: Cytotoxicity against human A549 cells assessed as growth inhibition after 72 hrs by SRB assay; format: functional, cell-based; settings: A549, 72 h
# In short: (§3)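 Cells were seeded at 10⁴/well in RPMI 1640/Opti-MEM (1:1) with 5% FBS, plus 0.01 mg/mL insulin for MCF-7, 24 h before dosing. Agents in water/medium were given at four tenfold final levels for 72 h. Cells were fixed with cold 50% TCA (1 h, 4 °C), stained with 0.4% SRB, cell-free blank. Triplicate wells, 3–5 repeats. IC50 relative to untreated control.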
# [17] = test system: MCF7; assay: Cytotoxicity against human MCF7 cells assessed as growth inhibition after 72 hrs by SRB assay; format: functional, cell-based; settings: MCF7, 72 h; in short: as §3
# [18] = test system: LoVo; assay: Cytotoxicity against human LoVo cells assessed as growth inhibition after 72 hrs by SRB assay; format: functional, cell-based; in short: as §3
# [19] = test system: KB; assay: Cytotoxicity against human KB cells assessed as growth inhibition after 72 hrs by SRB assay; format: functional, cell-based; in short: as §3
# [20] = test system: Candida albicans; assay: Antifungal activity against Candida albicans SN250 assessed as inhibition of biofilm formation < MIC after 24 hrs by XTT reduction assay; format: functional, organism-based
# [21] = test system: Candida albicans; assay: Antifungal activity against Candida albicans SN250 assessed as […] at 2.4 to 625 ug/mL after 24 hrs by XTT reduction assay; format: functional, organism-based
SMILES,MIC [1] [µg/mL],MIC [2] [µg/mL],MIC [3] [µg/mL],MIC [4] [µg/mL],MIC [5] [µg/mL],MIC [6] [µg/mL],MIC [7] [µg/mL],MIC [8] [µg/mL],MIC [9] [µg/mL],MIC [10] [µg/mL],MIC [11] [µg/mL],MIC [12] [µg/mL],MIC [13] [µg/mL],MIC [14] [µg/mL],pIC50 [15],pIC50 [16],pIC50 [17],pIC50 [18],pIC50 [19],inhibition [21],also measured
OC(Cn1cncn1)(Cn1cncn1)c1ccc(F)cc1F [FLUCONAZOLE],1,2,1,–,–,–,–,–,–,–,–,–,–,–,–,–,–,–,–,–,–
O=C(O)c1cn(C2CC2)c2cc(N3CCNCC3)c(F)cc2c1=O [CIPROFLOXACIN],–,–,–,1,4,1,0.25,0.5,0.25,0.5,0.25,< 0.125,2,–,–,–,–,–,–,–,–
Cc1c2c3ccccc3nc-2n(C)c2ccc(NC(=O)[C@@H]3CCCN3)cc12.Cl,100,50,50,25,100,6.25,12.5,50,12.5,50,12.5,6.25,6.25,31.2,6.27,6.92,6.21,7.15,6.33,–,–
Cc1c2c3ccccc3nc-2n(C)c2ccc(NC(=O)CN)cc12.Cl,100,100,100,50,100,12.5,12.5,12.5,12.5,12.5,12.5,12.5,6.25,15.6,6.38,7.10,6.34,7.22,6.38,–,inhibition [20]: Active
Cc1c2c3cc(NC(=O)CNC(=O)[C@@H]4CCCN4)ccc3nc-2n(C)c2ccccc12.Cl.Cl,200,200,200,> 200,> 200,50,> 200,> 200,> 200,100,100,100,50,200,–,–,–,–,–,inactive,–
Cc1c2c3cc(NC(=O)CNC(=O)CN)ccc3nc-2n(C)c2ccccc12.Cl.Cl,200,200,200,> 200,> 200,200,> 200,> 200,> 200,> 200,> 200,100,200,200,–,–,–,–,–,inactive,–
